This is a sample that favours compounds with a hit; in the whole collection about 3.8% have one here.
RAM inhibit – inhibitors of the yeast RAM network, primary screen, dse1pr::URA3 reporter, 5-FOA selection; S. cerevisiae dse1pr::URA3 reporter, 5-FOA growth OD615, 2 d; analog-sensitive cbk1-as2 kinase mutant strain; inhibition, % at 50 µM; hit rate 1.8% among 190,000;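 active = inhibition above a set limit, 3 SD over mean compound inhibition, cut at about 8.4% in these data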;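 note: 0% = DMSO-only wells with no growth and 100% = 10 µM 1-NA-PP1 full growth; inhibition rescues growth on 5-FOA so higher OD means more RAM inhibition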
Measles CPE – compounds protecting cells from measles virus cytopathic effect, primary screen, measles RdRp inhibitor project, single point, MLSMR library, absorbance. Measles virus-infected cells, CPE protection. protection (pct of control), % at 4 µM. hit rate 1.5% among 140,000. AID 841, 2007; in the data active = protection mostly above about 24%, no sharp cut-off; inactive = mostly below about 26%
BB579 growth dn – growth inhibitors of yeast BB579 in restrictive medium, primary screen, yeast lifespan-shortening project, S. cerevisiae; AID 804, 2007; hit rate 0.51% among 140,000; OD615, 48 h; inhibition, % at 10 µM;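 active = inhibition above a set limit, 3 SD over the mean compound inhibition, cut at about 44% in these data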
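Assay system: S. cerevisiae DeaD strain BB579 yeast. Medium: CSMM-D restrictive synthetic medium containing dextrose (glucose). Times: 4 h cell preincubation, 48 h compound exposure, 30 °C humidified. Signal: OD615 turbidity measurement. Benchmarks: positive control amphotericin B 10 µg/mL.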
Yeast lifespan up – compounds extending yeast replicative lifespan, primary screen, S. cerevisiae, OD615. S. cerevisiae growth with nicotinamide; deaD strain in restrictive glucose medium. inhibition of the nicotinamide effect, % at 10 µM. hit rate 0.68% among 130,000. AID 775, 2007;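 active = inhibition above a set limit, placed 3 SD over the median of all compounds, cut at about 26% in these data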;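 note: 0% = nicotinamide-treated wells and 100% = cells grown without nicotinamide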
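Measured by: optical density (absorbance) at 615 nm; System: modified budding yeast, DeaD strain; Medium: restrictive CSMM-D dextrose medium; Timing: 4 h preincubation then 48 h treatment at 30 °C.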
Starred values were filed as active, the others as inactive; . = no result given.

SMILES	RAM inhibit	Measles CPE	BB579 growth dn	Yeast lifespan up
Cc1ccccc1NC(=O)c1ccc(CSc2ncccn2)cc1	4	45*	-18	-14
CC(=O)NCCNC(=O)C1CCCCN1S(=O)(=O)c1ccccc1 (stereo not drawn)	2	.	.	.
CCOC(=O)c1c(NC(=O)C2C3C=CC(C3)C2C(=O)O)sc2c1CCC(CC)C2 (stereo not drawn)	1	29	-15	42*
O=c1c2cc3c(cc2[nH]c(=S)n1C1CCN(Cc2ccccc2)CC1)OCO3	0	.	.	.
CC(=O)Nc1nnc(COc2ccccc2)s1	0	.	.	.
CC1=CS/C(=C(/C#N)C(=O)N2CCCCC2)N1c1ccccc1	1	33*	-5	-5
O=C(CCCNC(=O)/C(=C/c1ccccc1F)NC(=O)c1ccccc1)OCc1ccccc1	7	9	-18	-3
COc1cccc(C2CC(c3ccc(C)cc3)Nc3nc(N)nn32)c1 (stereo not drawn)	0	40*	-26	3
N#Cc1ccccc1NC(=O)CSc1nnc(-c2ccccc2O)n1-c1ccccc1	10*	17*	-36	-5
CCOC(=O)CCN(Cc1cccs1)S(=O)(=O)c1ccc(F)cc1	1	48*	-22	8
N#Cc1c(NC(=O)c2ccccc2Cl)n(Cc2ccccc2)c2nc3ccccc3nc12	3	47*	-41	2
O=C(Oc1c(Cl)cc(Cl)c2cccnc12)c1cccc([N+](=O)[O-])c1	-1	5	100*	-12
COCCn1c(N/N=C(C)/C=C/c2ccccc2)nc2c1c(=O)[nH]c(=O)n2C	5	.	.	.
O=C1c2cccc3cccc(c23)C(=O)N1c1ccncc1	1	23*	26	.
COc1ccccc1OCC(=O)N/N=C1/C=C(C)CC1	2	.	.	.
CCOC(=O)C1CN(S(=O)(=O)c2ccccc2)c2cc(S(=O)(=O)CC)ccc2O1 (stereo not drawn)	1	4	-12	-4
CNC(=O)c1nn(-c2ccc(C)cc2)ccc1=O	1	43*	-46	-5
CC(C)(C)NC(=O)NC(=O)COC(=O)c1cc(=O)[nH]c2ccccc12	2	35*	-4	-7
COc1cc2c(cc1NC(=O)c1cccc(Br)c1)CCCC2	9.3*	1	-44	4
CN1CCN(C(=O)C23CC4CC(C2)CC(c2ccccc2)(C4)C3)CC1	3	.	.	.
Clc1cccc(CSc2nnc(-c3sccc3-n3cccc3)o2)c1	8.9*	10	-13	-9
COc1ccc2c(c1)C=C(CN1CCN(C3CCCC3)C(CCO)C1)CO2 (stereo not drawn)	0	.	.	.
CCNc1nc(NC(C)CC)nc(Oc2ccc(OCC)nn2)n1 (stereo not drawn)	0	.	.	.
Cn1c(=O)n(C)c2cc(/C=N/NC(=O)c3ccc(Cl)cc3Cl)ccc21	1	28	-4	-12
O=C(/C=C/c1ccc(Cl)cc1)c1cccnc1	1	2	-19	-6
SMILES	RAM inhibit	Measles CPE	BB579 growth dn	Yeast lifespan up
CCOC(=O)N1CCN(C(=O)CCC(=O)N2CCOc3ccc(C)cc32)CC1	2	7	-33	-20
CCN(CC(=O)Nc1ccccc1OC)C(=O)COc1ccc2ccccc2c1	0	6	-9	-2
C=CCN(c1cccc(C(F)(F)F)c1)S(=O)(=O)c1cccc(C(=O)OCC(=O)Nc2ccccc2)c1	9.0*	6	-20	4
Cc1ccc(OCc2nnc(SCC(=O)O)n2N)cc1	0	40*	-14	-7
Cc1ccc(SCCNC(=O)/C=C/c2cccc([N+](=O)[O-])c2)cc1	9.7*	11	-24	-5
O=C1C2CCCN2C(c2ccc(F)cc2)N1c1nccs1 (stereo not drawn)	0	33*	25	-5
CCN1C(=O)C(CC(=O)Nc2ccc(OC)cc2)N(Cc2ccc3c(c2)OCO3)C1=S (stereo not drawn)	4	19	-12	4
COCC(=O)Nc1cccc(C(F)(F)F)c1	1	37*	2	-5
CC1(C)CC(=O)C(=Cc2cn(CCC#N)nc2-c2ccc(Cl)cc2)C(=O)C1	3	37	-51	39*
Cc1cccc(COCC(Cc2ccccc2)N2CCN(C(=O)c3cccc(C)c3)CCC2=O)c1 (stereo not drawn)	4	13	-42	13
COc1ccc(N2CCN(C(=S)Nc3cccc(C)c3C)CC2)cc1	10*	10	-74	4
COCCNC(=O)CN(C(=O)Cn1nnc2ccccc21)c1ccc(C)c(F)c1	-1	7	-38	.

Source: PubChem
